In ChEMBL document CHEMBL1132616, “6-Substituted benzopyrans as potassium channel activators: synthesis, vasodilator properties, and multivariate analysis” (1999):

Assays:
Rattus norvegicus [1] = species: Rattus norvegicus; experiment: Relaxant potency in rat aorta.; assay type: functional
In short: (§1)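 Aortic rings (5 mm wide) were denuded of endothelium, confirmed by the absence of a dilator response to 1 mmol/L acetylcholine. Tracheal strips were cut through the ring opposite the muscle layer. Tissues were mounted in 7-mL baths for isometric force recording. Once contraction was stable, cumulative concentration–effect curves were run. Compounds came from 10^-2 M DMSO stocks diluted in water, with final bath DMSO at most 2%.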

Rattus norvegicus [2] = species: Rattus norvegicus; experiment: Relaxant potency in rat trachea.; assay type: functional; in short: as §1

Structure (SMILES)	Log 1/C (Rattus norvegicus [1])	Log 1/C (Rattus norvegicus [2])
CC1(C)C=C(n2ccccc2=O)c2cc(C(F)(F)F)ccc2O1	7.61	7.37
CC1(C)C=C(n2ccccc2=O)c2cc(Br)ccc2O1	7.84	7.53
CC1(C)C=C(n2ccccc2=O)c2cc(-c3ccncc3)ccc2O1	6.68	6.32
CC1(C)C=C(n2ccccc2=O)c2cc(C(=N)NO)ccc2O1	5.99	5.51
CC1(C)C=C(n2ccccc2=O)c2cc(C(=O)c3ccccc3C(F)(F)F)ccc2O1	6.76	5.78
CC1(C)C=C(n2ccccc2=O)c2cc(C(=O)c3ccccc3F)ccc2O1	7.08	6.34
CCC(=O)c1ccc2c(c1)C(n1ccccc1=O)=CC(C)(C)O2	6.63	5.85
CC1(C)C=C(n2ccccc2=O)c2cc(OCC(=O)c3ccc(F)cc3)ccc2O1	4.63	4.77
CC1(C)C=C(n2ccccc2=O)c2cc(OCC(=O)c3ccccc3)ccc2O1	5.05	4.69
Cc1ccccc1C(=O)c1ccc2c(c1)C(n1ccccc1=O)=CC(C)(C)O2	6.83	6.25
CC1(C)C=C(n2ccccc2=O)c2cc(OC(=O)Nc3ccccc3F)ccc2O1	5.38	4.22
CC1(C)C=C(n2ccccc2=O)c2cc(C(=O)c3c(F)cccc3F)ccc2O1	6.97	5.99
CC1(C)C=C(n2ccccc2=O)c2cc(O)ccc2O1	5.44	5.31
COc1ccc(C(=O)c2ccc3c(c2)C(n2ccccc2=O)=CC(C)(C)O3)cc1	6.15	5.72
COc1ccc2c(c1)C(n1ccccc1=O)=CC(C)(C)O2	6.55	5.99
CC1(C)C=C(n2ccccc2=O)c2cc(OC(=O)Nc3ccccc3C(F)(F)F)ccc2O1	5.58	5.19
CC1(C)C=C(n2ccccc2=O)c2cc(C(=O)c3ccc(O)cc3)ccc2O1	6.65	5.87

Structure (SMILES)	Log 1/C (Rattus norvegicus [1])	Log 1/C (Rattus norvegicus [2])
CC1(C)C=C(n2ccccc2=O)c2cc(OC(=O)Nc3ccccc3)ccc2O1	5.3	4.89
CC1(C)C=C(n2ccccc2=O)c2cc(C(=O)c3cccs3)ccc2O1	6.4	5.84
CC1(C)C=C(n2ccccc2=O)c2cc(C(=O)c3ccccc3)ccc2O1	6.61	6.21
CC1(C)C=C(n2ccccc2=O)c2cc(C(=O)c3ccco3)ccc2O1	6.49	5.92
CC1(C)C=C(n2ccccc2=O)c2cc(C(=O)c3ccccc3[N+](=O)[O-])ccc2O1	6.17	5.64
CC1(C)C=C(n2ccccc2=O)c2cc(C(=N)S)ccc2O1	6.21	5.96
CC(=O)c1ccc2c(c1)C(n1ccccc1=O)=CC(C)(C)O2	7.37	6.65
Cc1ccc(C)n1-c1ccc2c(c1)C(n1ccccc1=O)=CC(C)(C)O2	7.27	6.78
CC1(C)C=C(n2ccccc2=O)c2cc(C(=O)c3ccc([N+](=O)[O-])cc3)ccc2O1	6.2	6.09
CC1(C)C=C(n2ccccc2=O)c2ccccc2O1	5.43	5.05
CC(=O)Oc1ccc2c(c1)C(n1ccccc1=O)=CC(C)(C)O2	5.6	4.97
CC1(C)C=C(n2ccccc2=O)c2cc(OS(=O)(=O)F)ccc2O1	7.95	7.22
CC1(C)C=C(n2ccccc2=O)c2cc(C=O)ccc2O1	6.91	6.14
CC1(C)C=C(n2ccccc2=O)c2cc(OC(=O)Nc3ccc(F)cc3)ccc2O1	5.3	4.37
CC1(C)C=C(n2ccccc2=O)c2cc(C=C(C#N)C#N)ccc2O1	6.95	6.3
CC1(C)C=C(n2ccccc2=O)c2cc(OC(=O)Nc3ccc(C(F)(F)F)cc3)ccc2O1	5.1	4.54
CC1(C)C=C(n2ccccc2=O)c2cc(C#N)ccc2O1 [BIMAKALIM]	7.67	7.1
